Assays:
Rhizopus arrhizus [1] = experiment: Antimicrobial activity against Rhizopus oryzae isolate 6725 after 24 hrs in yeast nitrogen base complete medium by broth microdilution method; type: functional, organism-based
How it was run: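 Microdilution was done in yeast nitrogen base complete medium, with colistin serially diluted 128 to 0.12 μg/ml. Spores were harvested from YAG plates (48–72 h, 37°C), washed, filtered and counted, then added at 0.5 × 10^4 to 4 × 10^4 cells/ml. After 24 h at 37°C, MIC was taken visually as the lowest concentration with complete growth inhibition.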

Rhizopus arrhizus [2] = experiment: Antimicrobial activity against Rhizopus oryzae isolate 4153 after 24 hrs in RMPI 1640 medium by broth microdilution method; type: functional, organism-based
How it was run: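 Colistin was serially diluted from 64 to 0.06 μg/ml in RPMI 1640 with glucamine and without bicarbonate. Fresh spores from 48–72 h YAG plates were added at 0.5 × 10^4 to 4 × 10^4 cells/ml. Plates were incubated 24 h at 37°C. MIC was read visually as the lowest concentration giving 100% growth inhibition.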

With COLISTIN the MFC (Rhizopus arrhizus [1]) was > 128 µg/mL, the MIC (Rhizopus arrhizus [1]) was 128 µg/mL and the MFC (Rhizopus arrhizus [2]) was 64 µg/mL. It also gave an MIC (Rhizopus arrhizus [2]) of 16 µg/mL.

Reference: ChEMBL document CHEMBL1212759, “Antifungal activity of colistin against mucorales species in vitro and in a murine model of Rhizopus oryzae pulmonary infection” (Antimicrob Agents Chemother, 2010)
